Activity calls are given as the source filed them. The calls are words filed in the database; no cut-off is given here.
How the values were obtained:
HeLa = assay: Antiproliferative activity against human HeLa cells assessed as cell viability after 48 hrs by MTT assay; type: functional
Summary of the method: (§1)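 Cells plated at 2 × 10^4 cells/mL and allowed to adhere for 24 h, then exposed to compounds for 48 h. MTT reagent (5 mg/mL stock) added for 2 h, formazan dissolved in DMSO, OD read at 490 nm.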

MCF7 = assay: Antiproliferative activity against human MCF7 cells assessed as cell viability after 48 hrs by MTT assay; type: functional; settings: MCF7, 48 h; summary of the method: as §1
Jurkat [1] = assay: Induction of apoptosis in human Jurkat cells assessed as morphological changes after 2 hrs by light microscopy; type: functional, cell-based
Summary of the method: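 Jurkat cells exposed to compound at 1 μM for 2 h, with 0.1% DMSO as control. Finger-like extensions and shriveling scored by light microscopy.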

Jurkat [2] = assay: Cell cycle arrest in human Jurkat cells assessed as accumulation at S phase at 1 uM after 24 hrs by flow cytometry; type: functional
Summary of the method: (§2)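 Cells stained with Vybrant DyeCycle Orange in HHB (1 μL dye per mL) for 30 min at 37 °C in the dark, then analysed by flow cytometry. % relative DNA content ± SD, two independent experiments each in triplicate.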

Jurkat [3] = assay: Induction of apoptosis in human Jurkat cells assessed as oligonucleosomal DNA fragments at 1.5 uM after 36 hrs by DNA laddering assay; type: functional, cell-based
Summary of the method: (§3)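 About 1 × 10^6 Jurkat cells treated for 36 h. Cells lysed in Tris-HCl pH 8/EDTA/0.5% SDS/proteinase K at 55 °C for 60 min, then RNase at 55 °C for 60 min. Cleared lysate run on a 1.5% agarose gel with ethidium bromide at 80 V for about 1 h and viewed under UV.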

Bos taurus [4] = organism: Bos taurus; assay: Inhibition of bovine tubulin polymerization at 25 uM
Summary of the method: (§4)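 Purified bovine tubulin incubated at 37 °C in buffer with 10% glycerol and 1 mM GTP, each agent in a separate run against a 0.05% DMSO control. Polymerization followed kinetically by fluorescence increase on a plate reader.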

Jurkat [5] = assay: Cell cycle arrest in human Jurkat cells assessed as accumulation at G2/M phase at 1 uM after 24 hrs by flow cytometry; type: functional; summary of the method: as §2
Jurkat [6] = assay: Cell cycle arrest in human Jurkat cells assessed as accumulation at G0/G1 phase at 1 uM after 24 hrs by flow cytometry; type: functional; summary of the method: as §2
Jurkat [7] = assay: Induction of apoptosis in human Jurkat cells at 5 uM by annexin V/propidium iodide assay; type: functional, cell-based
Summary of the method: (§5)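 Jurkat cells at 2 × 10^5 cells/mL exposed to compounds, with DMSO control. Exposure was 5 μM for 36 h, 1 μM for 12–60 h, or 48 h across a range of doses. Cells stained with Annexin-V-FITC/propidium iodide in HHB with CaCl2 for 20 min at 37 °C. Flow cytometry gives % Annexin-V-positive cells; four replicates, experiment repeated twice.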

Jurkat [8] = assay: Induction of apoptosis in human Jurkat cells by annexin V/propidium iodide assay; type: functional, cell-based; settings: TDE = time-dependent effect; summary of the method: as §5
Jurkat [9] = assay: Induction of apoptosis in human Jurkat cells at 100 nM by annexin V/propidium iodide assay
Jurkat [10] = assay: Induction of apoptosis in human Jurkat cells assessed as oligonucleosomal DNA fragments at 0.4 uM after 36 hrs by DNA laddering assay; type: functional, cell-based; summary of the method: as §3
Bos taurus [11] = organism: Bos taurus; assay: Induction of bovine tubulin polymerization at 3 uM relative to control; summary of the method: as §4

Structure (SMILES)	GI50 (HeLa)	GI50 (MCF7)	further results
Cn1c(=O)c2c(c3ccccc31)OC(N)=C(C#N)C2c1cccc(Cl)c1Cl (stereo not given)	1800 nM	> 50000 nM	–
COc1ccc(C2C(C#N)=C(N)Oc3c2c(=O)n(C)c2ccccc32)cc1Br (stereo not given)	410 nM	500 nM	–
COc1cc(C2C(C#N)=C(N)Oc3c2c(=O)n(C)c2ccccc32)cc(Br)c1OC (stereo not given)	14 nM	380 nM	Activity (Jurkat [1]): Active; Activity (Jurkat [2]): 28%; Activity (Jurkat [3]): Active; Activity (Bos taurus [4]): Active; Activity (Jurkat [5]): 49%; Activity (Jurkat [6]): 20%
COc1cc(C2C(C#N)=C(N)Oc3cc(C)n(C)c(=O)c32)cc(Br)c1OC (stereo not given)	580 nM	–	Activity (Jurkat [7]): Active
COc1cc(C2C(C#N)=C(N)Oc3cc(C)n(C)c(=O)c32)cc(Br)c1O (stereo not given)	2700 nM	–	Activity (Jurkat [7]): Active
Cn1c(=O)c2c(c3ccccc31)OC(N)=C(C#N)C2c1ccc(Cl)c(Cl)c1 (stereo not given)	300 nM	2500 nM	–
CCOc1c(Br)cc(C2C(C#N)=C(N)Oc3cc(C)n(C)c(=O)c32)cc1OC (stereo not given)	1100 nM	–	Activity (Jurkat [7]): Active
COc1cc(C2C(C#N)=C(N)Oc3cc(C)n(C)c(=O)c32)cc(OC)c1OC (stereo not given)	43300 nM	–	–
Cn1c(=O)c2c(c3ccccc31)OC(N)=C(C#N)C2c1cccnc1 (stereo not given)	2000 nM	> 50000 nM	–
Cn1c(=O)c2c(c3ccccc31)OC(N)=C(C#N)C2c1ccccc1[N+](=O)[O-] (stereo not given)	5000 nM	3500 nM	–
Cn1c(=O)c2c(c3ccccc31)OC(N)=C(C#N)C2c1ccco1 (stereo not given)	22000 nM	35000 nM	–
Cc1cc2c(c(=O)n1C)C(c1ccc(C(C)C)cc1)C(C#N)=C(N)O2 (stereo not given)	> 100000 nM	–	Activity (Jurkat [7]): inactive
COc1cc(C2C(C#N)=C(N)Oc3c2c(=O)n(C)c2ccccc32)cc(OC)c1OC (stereo not given)	240 nM	1000 nM	–
COc1cc(C2C(C#N)=C(N)Oc3c2c(=O)n(C)c2ccccc32)ccc1O (stereo not given)	630 nM	500 nM	–
Cn1c(=O)c2c(c3ccccc31)OC(N)=C(C#N)C2c1cc(Br)cc(Br)c1 (stereo not given)	77 nM	75 nM	–
Cn1c(=O)c2c(c3ccccc31)OC(N)=C(C#N)C2c1cccc(Br)c1 (stereo not given)	740 nM	3 nM	–
Cn1c(=O)c2c(c3ccccc31)OC(N)=C(C#N)C2c1ccccc1 (stereo not given)	390 nM	3380 nM	–
Cn1c(=O)c2c(c3ccccc31)OC(N)=C(C#N)C2c1cc(Br)c(O)c(Br)c1 (stereo not given)	270 nM	430 nM	–
Cn1c(=O)c2c(c3ccccc31)OC(N)=C(C#N)C2c1ccncc1 (stereo not given)	> 50000 nM	32000 nM	–
COc1cc(C2C(C#N)=C(N)Oc3c2c(=O)n(C)c2ccccc32)cc(Br)c1OC(C)=O (stereo not given)	180 nM	25 nM	–

Structure (SMILES)	GI50 (HeLa)	GI50 (MCF7)	further results
Cn1c(=O)c2c(c3ccccc31)OC(N)=C(C#N)C2c1c(Cl)cccc1Cl (stereo not given)	> 50000 nM	36000 nM	–
Cn1c(=O)c2c(c3ccccc31)OC(N)=C(C#N)C2c1cccc(Cl)c1 (stereo not given)	150 nM	2200 nM	–
Cc1cc2c(c(=O)n1C)C(c1ccc(Cl)c(Cl)c1)C(C#N)=C(N)O2 (stereo not given)	18300 nM	–	Activity (Jurkat [7]): inactive
Cn1c(=O)c2c(c3ccccc31)OC(N)=C(C#N)C2c1cccc([N+](=O)[O-])c1 (stereo not given)	320 nM	1100 nM	–
Cc1cc2c(c(=O)n1C)C(c1cccc(Br)c1)C(C#N)=C(N)O2 (stereo not given)	6500 nM	–	Activity (Jurkat [7]): Active
Cc1cc2c(c(=O)n1C)C(c1ccc(F)c(Br)c1)C(C#N)=C(N)O2 (stereo not given)	6400 nM	–	Activity (Jurkat [7]): Active
Cc1cc2c(c(=O)n1C)C(c1ccc(N(C)C)c(Br)c1)C(C#N)=C(N)O2 (stereo not given)	330 nM	–	Activity (Jurkat [7]): Active
COc1cc(C2C(C#N)=C(N)Oc3c2c(=O)n(C)c2ccccc32)cc(Br)c1O (stereo not given)	47 nM	390 nM	Activity (Jurkat [8]): tde; Activity (Jurkat [9]): Active; Activity (Jurkat [1]): Active; Activity (Jurkat [2]): 22%; Activity (Jurkat [3]): Active; Activity (Bos taurus [4]): Active; Activity (Jurkat [5]): 47%; Activity (Jurkat [6]): 27%
Cn1c(=O)c2c(c3ccccc31)OC(N)=C(C#N)C2c1cccc(F)c1 (stereo not given)	300 nM	1000 nM	–
COc1cc([C@@H]2c3cc4c(cc3[C@H](O)[C@H]3COC(=O)[C@H]23)OCO4)cc(OC)c1OC	–	–	Activity (Bos taurus [4]): Active
Cc1cc2c(c(=O)o1)C(c1cccc(Br)c1)C(C#N)=C(N)O2 (stereo not given)	> 100000 nM	–	–
Cc1ccc(C2C(C#N)=C(N)Oc3c2c(=O)n(C)c2ccccc32)o1 (stereo not given)	3900 nM	5100 nM	–
Cc1cc2c(c(=O)n1C)C(c1cccc([N+](=O)[O-])c1)C(C#N)=C(N)O2 (stereo not given)	35000 nM	–	–
COc1ccc(CCn2c(C)cc3c(c2=O)C(c2cc(OC)c(OC)c(OC)c2)C(C#N)=C(N)O3)cc1OC (stereo not given)	22700 nM	–	Activity (Jurkat [7]): inactive
COc1cc(C2C(C#N)=C(N)Oc3c2c(=O)n(C)c2ccccc32)cc([N+](=O)[O-])c1O (stereo not given)	630 nM	710 nM	–
CC(=O)O[C@H]1C(=O)[C@@]2(C)[C@H]([C@H](OC(=O)c3ccccc3)[C@]3(O)C[C@H](OC(=O)[C@H](O)[C@@H](NC(=O)c4ccccc4)c4ccccc4)C(C)=C1C3(C)C)[C@]1(OC(C)=O)CO[C@@H]1C[C@@H]2O	–	–	Activity (Jurkat [10]): Active; Activity (Bos taurus [11]): Active
Cn1c(=O)c2c(c3ccccc31)OC(N)=C(C#N)C2c1cncc(Br)c1 (stereo not given)	13 nM	15 nM	–
COc1ccc(C2C(C#N)=C(N)Oc3c2c(=O)n(C)c2ccccc32)cc1O (stereo not given)	> 50000 nM	> 50000 nM	–
COc1cc(C2C(C#N)=C(N)Oc3cc(C)n(C)c(=O)c32)cc(Br)c1OC(C)=O (stereo not given)	3500 nM	–	Activity (Jurkat [7]): Active
Cn1c(=O)c2c(c3ccccc31)OC(N)=C(C#N)C2c1ccc(F)c(Br)c1 (stereo not given)	270 nM	810 nM	–

Source: ChEMBL document CHEMBL1144746, “Structural simplification of bioactive natural products with multicomponent synthesis. 2. antiproliferative and antitubulin activities of pyrano[3,2-c]pyridones and pyrano[3,2-c]quinolones” (2008)
